# Source: ChEMBL document CHEMBL1125745, “Unsaturated and carbocyclic nucleoside analogues: synthesis, antitumor, and antiviral activity” (J Med Chem, 1991)
# Assays:
# [1] = Inhibition of incorporation of labeled precursor into macromolecules of noninfected SC-1 cells with the compound at a concentration 100 uM determined against leucine.; assay type: functional
# Procedure, shortened: (§1)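 Noninfected SC-1 cells were incubated with analogue as in the cytotoxicity setup, and [3H]thymidine, [3H]uridine or [3H]leucine was added. After 4 h, wells were washed with ice-cold PBS and cells were lysed in 1% SDS, 0.01 M EDTA, 0.01 M Tris pH 7.7. Lysates were dried on glass-fiber filters, and label is expressed as percent of incorporation in untreated cells.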
# Mus musculus [2] = species: Mus musculus; experiment: Concentration that reduces Rauscher murine leukemia virus titer by 50%; assay type: functional, organism-based
# Procedure, shortened: (§2)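 SC-1 cells (1 × 10^4/well) were pretreated with polybrene, infected 2 h at 37 °C with F-MuLV or R-MuLV in EMEM-5 with 8 µg/mL polybrene, washed, and refed with analogue for 72 h. They were then UV-irradiated and overlaid with XC cells (2 × 10^5) for 48 h, fixed and stained with crystal violet. Multinucleated cells were counted and EC50 was taken by linear regression versus untreated cultures.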
# [3] = Selectivity index is the ratio of IC50 to EC50 of F-MuLV.; assay type: functional
# Mus musculus [4] = species: Mus musculus; experiment: Cytotoxicity was evaluated; assay type: functional
# Procedure, shortened: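 SC-1 cells (1 × 10^4 cells/mL) were seeded, incubated overnight at 37 °C, refed with EMEM-10 and given diluted analogue in triplicate for 72 h at 37 °C. Cells were trypsinized and counted in a Coulter counter. The mean of three wells gave percent of control count, and IC50 was calculated by linear regression.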
# [5] = Inhibition of incorporation of labeled precursor into macromolecules of noninfected SC-1 cells with the compound at a concentration 300 uM determined against uridine.; assay type: functional
# Procedure, shortened: (§3)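 SC-1 cells seeded in 24-well trays at 1 × 10^4 cells/mL, incubated overnight at 37 °C, then exposed to analogue for 72 h at 37 °C. Labeled thymidine (2.5 µCi), [3H-5,6]uridine or [3H-4,5]leucine was added. After 4 h, cells were washed with cold PBS, lysed in 1% SDS/0.01 M EDTA/0.01 M Tris pH 7.7, and lysates were dried on GF/B filters. Result given as % of untreated incorporation.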
# [6] = Inhibition of incorporation of labeled precursor into macromolecules of noninfected SC-1 cells with the compound at a concentration 300 uM determined against leucine.; assay type: functional; procedure, shortened: as §3
# [7] = Inhibition of incorporation of labeled precursor into macromolecules of noninfected SC-1 cells with the compound at a concentration 100 uM determined against thymidine; assay type: functional; procedure, shortened: as §1
# [8] = Inhibition of incorporation of labeled precursor into macromolecules of noninfected SC-1 cells with the compound at a concentration 100 uM determined against uridine.; assay type: functional; procedure, shortened: as §1
# [9] = Inhibition of incorporation of labeled precursor into macromolecules of noninfected SC-1 cells with the compound at a concentration 300 uM determined against thymidine; assay type: functional; procedure, shortened: as §3
# Mus musculus [10] = species: Mus musculus; experiment: Selectivity index which is the ratio of IC50 to EC50 of R-MuLV.; assay type: functional
# Mus musculus [11] = species: Mus musculus; experiment: Concentration that reduces Friend murine leukemia virus titer by 50%; assay type: functional, organism-based; procedure, shortened: as §2
# L1210 [12] = experiment: (§4) Compound was evaluated for inhibition of macromolecular synthesis in murine leukemia L1210 cells at 1 hour against DNA.; assay type: functional, Mus musculus; set-up: scale not given: the % may be the effect or the level left
# L1210 [13] = experiment: (§5) Compound was evaluated for inhibition of macromolecular synthesis in murine leukemia L1210 cells at 4 hour against DNA.; assay type: functional, Mus musculus; set-up: scale not given: the % may be the effect or the level left
# PO3 = experiment: Cytotoxicity was evaluated against PO3 cell line at 250 ug/disk.; assay type: functional, Mus musculus
# Procedure, shortened: (§6)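 Disk zone assay: analogue dilutions on 6.5 mm paper disks were placed on dishes with a 0.8% agar bottom layer and a 0.44% soft-agar top layer of tumor cells (≤1 × 10^5/plate) in Fishers-CMRL-1066 with 12% horse serum. Plates were incubated 6-10 days and the inhibition zone was measured by microscope; 200 zone units = 6 mm.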
# Homo sapiens [14] = species: Homo sapiens; experiment: Cytotoxicity was evaluated against PO1 human solid tumor at 250 ug/disk.; assay type: functional; procedure, shortened: as §6
# L1210 [15] = experiment: Cytotoxicity was evaluated against L1210 leukemia cell line at 250 ug/disk.; assay type: functional, Mus musculus; procedure, shortened: as §6
# L1210 [16] = experiment: (§7) Compound was evaluated for inhibition of macromolecular synthesis in murine leukemia L1210 cells at 1 hour against Protein; assay type: functional, Mus musculus; set-up: scale not given: the % may be the effect or the level left
# L1210 [17] = experiment: Inhibitory activity against murine leukemia L1210 cells; assay type: functional, cell-based; details: Mus musculus
# L1210 [18] = experiment: (§8) Compound was evaluated for inhibition of macromolecular synthesis in murine leukemia L1210 cells at 4 hour against Protein; assay type: functional, Mus musculus; set-up: scale not given: the % may be the effect or the level left
# L1210 [19] = experiment: (§9) Compound was evaluated for inhibition of macromolecular synthesis in murine leukemia L1210 cells at 4 hour against RNA.; assay type: functional, Mus musculus; set-up: scale not given: the % may be the effect or the level left
# L1210 [20] = experiment: (§10) Compound was evaluated for inhibition of macromolecular synthesis in murine leukemia L1210 cells at 1 hour against RNA.; assay type: functional, Mus musculus; set-up: scale not given: the % may be the effect or the level left
# [21] = Cytotoxicity was evaluated against low malignancy line at 250 ug/disk.; assay type: functional; procedure, shortened: as §6
# Homo sapiens [22] = species: Homo sapiens; experiment: Cytotoxicity was evaluated against C116 human solid tumor at 250 ug/disk.; assay type: functional; procedure, shortened: as §6
# Homo sapiens [23] = species: Homo sapiens; experiment: Cytotoxicity was evaluated against C116 human solid tumor at 1000 ug/disk.; assay type: functional; procedure, shortened: as §6
# L1210 [24] = experiment: Cytotoxicity was evaluated against L1210 leukemia cell line at 1000 ug/disk.; assay type: functional, Mus musculus; procedure, shortened: as §6
# MC-38 = experiment: Cytotoxicity was evaluated against C38 solid tumor of mouse at 1000 ug/disk.; assay type: functional; procedure, shortened: as §6
# Mus musculus [25] = species: Mus musculus; experiment: (§11) Cytotoxicity was evaluated against low malignancy line at 1000 ug/disk.; assay type: functional; procedure, shortened: as §6
# L1210 [26] = experiment: Compound were evaluated for inhibition of macromolecular synthesis in murine leukemia L1210 cells at 4 hour against RNA.; assay type: functional, Mus musculus; set-up: scale not given: the % may be the effect or the level left
# Homo sapiens [27] = species: Homo sapiens; experiment: Cytotoxicity was evaluated against PO1 human solid tumor at 500 ug/disk.; assay type: functional; procedure, shortened: as §6
# L1210 [28] = experiment: Compounds were evaluated for inhibition of macromolecular synthesis in murine leukemia L1210 cells at 1 hour against RNA.; assay type: functional, Mus musculus; set-up: scale not given: the % may be the effect or the level left
# L1210 [29] = experiment: Compound were evaluated for inhibition of macromolecular synthesis in murine leukemia L1210 cells at 4 hour against DNA.; assay type: functional, Mus musculus; set-up: scale not given: the % may be the effect or the level left
# [30] = Cytotoxicity was evaluated against CO9 solid tumor of mouse at 500 ug/disk.; assay type: functional; procedure, shortened: as §6
# L1210 [31] = experiment: Compound were evaluated for inhibition of macromolecular synthesis in murine leukemia L1210 cells at 1 hour against Protein; assay type: functional, Mus musculus; set-up: scale not given: the % may be the effect or the level left
# L1210 [32] = experiment: Compounds were evaluated for inhibition of macromolecular synthesis in murine leukemia L1210 cells at 1 hour against DNA.; assay type: functional, Mus musculus; set-up: scale not given: the % may be the effect or the level left
# [33] = Cytotoxicity was evaluated against low malignancy line at 500 ug/disk.; assay type: functional; procedure, shortened: as §6
# L1210 [34] = experiment: Cytotoxicity was evaluated against L1210 leukemia cell line at 500 ug/disk.; assay type: functional, Mus musculus; procedure, shortened: as §6
# L1210 [35] = experiment: Compound were evaluated for inhibition of macromolecular synthesis in murine leukemia L1210 cells at 4 hour against Protein; assay type: functional, Mus musculus; set-up: scale not given: the % may be the effect or the level left
# Nucleic Acid [36] = experiment: as §4; assay type: functional, cell-based; set-up: scale not given: the % may be the effect or the level left; details: Mus musculus
# Nucleic Acid [37] = experiment: Compound was evaluated for inhibition of macromolecular synthesis in murine leukemia L1210 cells at 8 hour against DNA.; assay type: functional, cell-based; set-up: scale not given: the % may be the effect or the level left; details: Mus musculus
# Mus musculus [38] = species: Mus musculus; experiment: as §7; assay type: functional; set-up: scale not given: the % may be the effect or the level left
# Nucleic Acid [39] = experiment: as §10; assay type: functional, cell-based; set-up: scale not given: the % may be the effect or the level left; details: Mus musculus
# Nucleic Acid [40] = experiment: as §5; assay type: functional, cell-based; set-up: scale not given: the % may be the effect or the level left; details: Mus musculus
# Mus musculus [41] = species: Mus musculus; experiment: Compound was evaluated for inhibition of macromolecular synthesis in murine leukemia L1210 cells at 8 hour against Protein; assay type: functional; set-up: scale not given: the % may be the effect or the level left
# Mus musculus [42] = species: Mus musculus; experiment: as §8; assay type: functional; set-up: scale not given: the % may be the effect or the level left
# Nucleic Acid [43] = experiment: as §9; assay type: functional, cell-based; set-up: scale not given: the % may be the effect or the level left; details: Mus musculus
# Nucleic Acid [44] = experiment: Compound was evaluated for inhibition of macromolecular synthesis in murine leukemia L1210 cells at 8 hour against RNA.; assay type: functional, cell-based; set-up: scale not given: the % may be the effect or the level left; details: Mus musculus
# [45] = as §11; assay type: functional; procedure, shortened: as §6
structure (smiles),measurement,setting,value
Nc1ncnc2c1ncn2C1C(O)C(O)C(CO)C1O (stereo unspecified),Precursor inhibition,[1],99%
same,EC50,Mus musculus [2],25 µM
same,SI,[3],3.4
same,IC50,Mus musculus [4],281 µM
same,Precursor inhibition,[5],29%
same,Precursor inhibition,[6],53%
same,Precursor inhibition,[7],115%
same,Precursor inhibition,[8],56%
same,Precursor inhibition,[9],110%
same,SI,Mus musculus [10],9.1
same,EC50,Mus musculus [11],67.3 µM
Nc1ccn(C2C=CCO2)c(=O)n1 (stereo unspecified),Control,L1210 [12],85%
same,Control,L1210 [13],55%
same,Cytotoxicity,PO3,500
same,Cytotoxicity,Homo sapiens [14],600
same,Cytotoxicity,L1210 [15],500
same,Control,L1210 [16],100%
same,IC50,L1210 [17],28 µM
same,Control,L1210 [18],50%
same,Control,L1210 [19],85%
same,Control,L1210 [20],100%
same,Cytotoxicity,[21],400
same,Cytotoxicity,Homo sapiens [22],450
Cc1cn(C2C=CCO2)c(=O)[nH]c1=O (stereo unspecified),Control,L1210 [13],10%
same,Cytotoxicity,Homo sapiens [23],260
same,IC50,L1210 [17],50 µM
same,Control,L1210 [18],90%
same,Control,L1210 [19],50%
same,Cytotoxicity,L1210 [24],410
same,Cytotoxicity,MC-38,430
same,Cytotoxicity,Mus musculus [25],500
Nc1ccn(C/C=C\CCl)c(=O)n1,Control,L1210 [26],100%
same,Cytotoxicity,Homo sapiens [27],640
same,Control,L1210 [28],100%
same,Control,L1210 [29],67%
same,Cytotoxicity,[30],410
same,IC50,L1210 [17],10 µM
same,Control,L1210 [31],100%
same,Control,L1210 [32],80%
same,Cytotoxicity,[33],450
same,Cytotoxicity,L1210 [34],640
same,Control,L1210 [35],100%
Oc1nccc(NCC#CCCl)n1,Control,Nucleic Acid [36],60%
same,Control,Nucleic Acid [37],5%
same,Control,Mus musculus [38],85%
same,Control,Nucleic Acid [39],75%
same,Control,Nucleic Acid [40],35%
same,Control,Mus musculus [41],55%
same,Cytotoxicity,Homo sapiens [23],660
same,IC50,L1210 [17],20 µM
same,Control,Mus musculus [42],70%
same,Cytotoxicity,L1210 [24],530
same,Cytotoxicity,MC-38,720
same,Control,Nucleic Acid [43],60%
same,Control,Nucleic Acid [44],18%
same,Cytotoxicity,[45],600
